In ChEMBL document CHEMBL1938374, “Synthesis and biological characterization of 3-substituted-1H-indoles as ligands of GluN2B-containing N-methyl-D-aspartate receptors” (J Med Chem, 2011):
Calls of active or inactive are those of the source. No cut-off for these calls is given here.

Key:
[1] = target: Glutamate receptor ionotropic, NMDA 2B (Rattus norvegicus) (UniProt Q00960); assay: Displacement of [3H]ifenprodil from GluN2B/NMDA in Wistar rat cerebral cortex at 10 uM after 120 mins by scintillation counting; format: tissue-based
Sequence of Glutamate receptor ionotropic, NMDA 2B (Rattus norvegicus) (Q00960 27-1482 limits assumed): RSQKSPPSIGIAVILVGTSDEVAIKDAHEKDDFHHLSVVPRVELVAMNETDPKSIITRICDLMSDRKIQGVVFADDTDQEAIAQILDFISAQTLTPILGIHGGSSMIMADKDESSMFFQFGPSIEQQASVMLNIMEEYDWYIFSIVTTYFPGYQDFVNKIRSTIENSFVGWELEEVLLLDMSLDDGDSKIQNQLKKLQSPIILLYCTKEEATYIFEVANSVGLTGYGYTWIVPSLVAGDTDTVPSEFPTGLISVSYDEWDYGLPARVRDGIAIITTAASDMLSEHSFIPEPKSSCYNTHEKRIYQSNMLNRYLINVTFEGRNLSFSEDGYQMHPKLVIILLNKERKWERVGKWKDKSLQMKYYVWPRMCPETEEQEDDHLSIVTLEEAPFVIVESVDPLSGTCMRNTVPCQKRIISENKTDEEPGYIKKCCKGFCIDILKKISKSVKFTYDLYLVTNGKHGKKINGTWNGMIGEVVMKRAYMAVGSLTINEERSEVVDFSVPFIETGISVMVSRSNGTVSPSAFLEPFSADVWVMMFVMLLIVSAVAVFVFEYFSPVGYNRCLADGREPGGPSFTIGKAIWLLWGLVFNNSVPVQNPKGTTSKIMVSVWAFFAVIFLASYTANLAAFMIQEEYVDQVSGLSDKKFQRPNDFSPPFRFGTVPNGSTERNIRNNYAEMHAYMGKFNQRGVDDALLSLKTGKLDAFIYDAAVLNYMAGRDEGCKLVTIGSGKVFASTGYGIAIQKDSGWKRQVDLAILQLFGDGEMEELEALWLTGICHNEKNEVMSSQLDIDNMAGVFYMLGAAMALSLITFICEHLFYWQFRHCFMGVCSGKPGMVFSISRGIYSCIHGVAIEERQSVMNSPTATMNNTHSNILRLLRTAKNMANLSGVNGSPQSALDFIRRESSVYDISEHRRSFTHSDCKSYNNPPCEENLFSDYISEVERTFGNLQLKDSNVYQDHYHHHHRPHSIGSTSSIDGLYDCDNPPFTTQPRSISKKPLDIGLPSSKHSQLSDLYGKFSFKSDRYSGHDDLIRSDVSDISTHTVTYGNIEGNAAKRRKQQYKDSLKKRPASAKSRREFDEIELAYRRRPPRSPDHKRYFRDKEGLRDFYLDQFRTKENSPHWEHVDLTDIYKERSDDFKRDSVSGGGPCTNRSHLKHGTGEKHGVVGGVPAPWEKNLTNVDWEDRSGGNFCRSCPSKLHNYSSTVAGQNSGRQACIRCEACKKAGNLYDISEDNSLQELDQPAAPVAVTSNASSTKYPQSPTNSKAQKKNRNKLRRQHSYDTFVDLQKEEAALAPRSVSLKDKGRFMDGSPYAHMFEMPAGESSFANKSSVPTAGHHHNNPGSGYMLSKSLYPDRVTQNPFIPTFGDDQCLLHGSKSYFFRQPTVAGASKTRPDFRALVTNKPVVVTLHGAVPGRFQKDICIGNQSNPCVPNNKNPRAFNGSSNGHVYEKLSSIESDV

Mus musculus [2] = assay: Anticonvulsant activity in DBA/2 mouse assessed as inhibition of audiogenic tonic seizures administered as ip, 30 mins prior to auditory stimulation measured for 60 secs; format: functional; conditions: DBA/2, ip
How it was run: (§1)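 Seizure ED50 values, in μmol/kg, were computed by the Litchfield and Wilcoxon method. At least 32 animals went into each ED50, and 95% confidence limits are reported.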

Mus musculus [3] = assay: Anticonvulsant activity in DBA/2 mouse assessed as inhibition of audiogenic clonic seizures administered as ip, 30 mins prior to auditory stimulation measured for 60 secs; format: functional; conditions: DBA/2, ip; how it was run: as §1
[4] = target: Glutamate receptor ionotropic, NMDA 2B (Rattus norvegicus, UniProt Q00960); assay: Displacement of [3H]ifenprodil from GluN2B/NMDA in Wistar rat cerebral cortex after 120 mins by scintillation counting; format: tissue-based
Sequence of Glutamate receptor ionotropic, NMDA 2B (Q00960 whole entry): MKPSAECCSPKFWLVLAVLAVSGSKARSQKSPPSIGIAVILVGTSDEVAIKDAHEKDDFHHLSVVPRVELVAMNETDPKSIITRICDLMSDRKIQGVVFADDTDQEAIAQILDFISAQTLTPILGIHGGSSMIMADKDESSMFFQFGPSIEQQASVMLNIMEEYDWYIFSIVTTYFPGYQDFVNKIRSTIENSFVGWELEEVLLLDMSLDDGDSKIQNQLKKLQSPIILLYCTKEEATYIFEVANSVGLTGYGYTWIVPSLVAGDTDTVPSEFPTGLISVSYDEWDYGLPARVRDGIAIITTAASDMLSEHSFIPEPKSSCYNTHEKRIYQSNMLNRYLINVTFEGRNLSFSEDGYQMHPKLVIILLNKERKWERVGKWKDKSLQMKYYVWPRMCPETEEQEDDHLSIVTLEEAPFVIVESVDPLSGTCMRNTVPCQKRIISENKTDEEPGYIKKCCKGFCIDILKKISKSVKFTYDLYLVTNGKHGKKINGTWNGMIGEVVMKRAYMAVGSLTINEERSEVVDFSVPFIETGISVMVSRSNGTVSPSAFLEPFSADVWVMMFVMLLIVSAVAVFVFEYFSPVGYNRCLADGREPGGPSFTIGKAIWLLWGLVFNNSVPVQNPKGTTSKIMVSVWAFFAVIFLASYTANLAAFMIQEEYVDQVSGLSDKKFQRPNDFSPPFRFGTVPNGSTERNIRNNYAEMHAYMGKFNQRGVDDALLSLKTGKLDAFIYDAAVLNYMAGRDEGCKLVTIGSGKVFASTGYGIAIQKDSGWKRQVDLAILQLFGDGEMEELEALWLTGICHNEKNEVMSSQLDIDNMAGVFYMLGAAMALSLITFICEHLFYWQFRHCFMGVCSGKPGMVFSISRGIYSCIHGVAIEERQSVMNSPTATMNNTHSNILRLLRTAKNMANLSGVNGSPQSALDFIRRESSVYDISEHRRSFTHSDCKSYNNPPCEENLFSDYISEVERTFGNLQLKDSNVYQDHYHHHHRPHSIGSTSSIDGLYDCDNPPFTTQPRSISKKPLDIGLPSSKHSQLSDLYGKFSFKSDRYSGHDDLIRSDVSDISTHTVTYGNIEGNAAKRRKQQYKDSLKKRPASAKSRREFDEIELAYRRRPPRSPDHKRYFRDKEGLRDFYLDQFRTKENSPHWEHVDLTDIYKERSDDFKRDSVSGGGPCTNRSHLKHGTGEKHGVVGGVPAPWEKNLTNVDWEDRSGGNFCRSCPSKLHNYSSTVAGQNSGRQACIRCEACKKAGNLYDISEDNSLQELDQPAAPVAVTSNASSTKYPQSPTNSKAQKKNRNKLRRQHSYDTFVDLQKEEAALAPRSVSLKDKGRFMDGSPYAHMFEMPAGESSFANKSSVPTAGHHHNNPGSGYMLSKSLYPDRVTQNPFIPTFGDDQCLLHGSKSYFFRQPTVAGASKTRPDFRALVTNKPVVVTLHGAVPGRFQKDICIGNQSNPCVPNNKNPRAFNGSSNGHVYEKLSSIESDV

[5] = Displacement of [3H]DTG from sigma 2 receptor after 120 mins by liquid scintillation counting in presence of (+)-SKF10,047
[6] = target: Sigma non-opioid intracellular receptor 1 (Cavia porcellus, UniProt Q60492); assay: Displacement of [3H](+)pentazocine from sigma 1 receptor in guinea pig brain membrane after 150 mins by liquid scintillation counting; format: cell membranes
Sequence of Sigma non-opioid intracellular receptor 1 (Q60492 whole entry): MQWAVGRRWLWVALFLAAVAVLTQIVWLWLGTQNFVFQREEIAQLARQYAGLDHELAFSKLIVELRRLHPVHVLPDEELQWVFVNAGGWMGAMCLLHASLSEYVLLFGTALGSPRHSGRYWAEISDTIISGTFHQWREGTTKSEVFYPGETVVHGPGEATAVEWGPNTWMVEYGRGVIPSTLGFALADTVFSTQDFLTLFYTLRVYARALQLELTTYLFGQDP

[7] = target: Glutamate receptor ionotropic, NMDA 2B (Mus musculus) (UniProt Q01097); assay: Antagonist activity at GluN2B/NMDA in FVB mouse CA1 pyramidal neurons assessed as reduction in NMDA-mediated inward current at 10 uM measured for 5 mins by whole-cell patch clamp assay in presence of glycine and tetrodotoxin; format: functional, cell-based; conditions: Pyramidal neuron
Sequence of Glutamate receptor ionotropic, NMDA 2B (Mus musculus) (Q01097 whole entry): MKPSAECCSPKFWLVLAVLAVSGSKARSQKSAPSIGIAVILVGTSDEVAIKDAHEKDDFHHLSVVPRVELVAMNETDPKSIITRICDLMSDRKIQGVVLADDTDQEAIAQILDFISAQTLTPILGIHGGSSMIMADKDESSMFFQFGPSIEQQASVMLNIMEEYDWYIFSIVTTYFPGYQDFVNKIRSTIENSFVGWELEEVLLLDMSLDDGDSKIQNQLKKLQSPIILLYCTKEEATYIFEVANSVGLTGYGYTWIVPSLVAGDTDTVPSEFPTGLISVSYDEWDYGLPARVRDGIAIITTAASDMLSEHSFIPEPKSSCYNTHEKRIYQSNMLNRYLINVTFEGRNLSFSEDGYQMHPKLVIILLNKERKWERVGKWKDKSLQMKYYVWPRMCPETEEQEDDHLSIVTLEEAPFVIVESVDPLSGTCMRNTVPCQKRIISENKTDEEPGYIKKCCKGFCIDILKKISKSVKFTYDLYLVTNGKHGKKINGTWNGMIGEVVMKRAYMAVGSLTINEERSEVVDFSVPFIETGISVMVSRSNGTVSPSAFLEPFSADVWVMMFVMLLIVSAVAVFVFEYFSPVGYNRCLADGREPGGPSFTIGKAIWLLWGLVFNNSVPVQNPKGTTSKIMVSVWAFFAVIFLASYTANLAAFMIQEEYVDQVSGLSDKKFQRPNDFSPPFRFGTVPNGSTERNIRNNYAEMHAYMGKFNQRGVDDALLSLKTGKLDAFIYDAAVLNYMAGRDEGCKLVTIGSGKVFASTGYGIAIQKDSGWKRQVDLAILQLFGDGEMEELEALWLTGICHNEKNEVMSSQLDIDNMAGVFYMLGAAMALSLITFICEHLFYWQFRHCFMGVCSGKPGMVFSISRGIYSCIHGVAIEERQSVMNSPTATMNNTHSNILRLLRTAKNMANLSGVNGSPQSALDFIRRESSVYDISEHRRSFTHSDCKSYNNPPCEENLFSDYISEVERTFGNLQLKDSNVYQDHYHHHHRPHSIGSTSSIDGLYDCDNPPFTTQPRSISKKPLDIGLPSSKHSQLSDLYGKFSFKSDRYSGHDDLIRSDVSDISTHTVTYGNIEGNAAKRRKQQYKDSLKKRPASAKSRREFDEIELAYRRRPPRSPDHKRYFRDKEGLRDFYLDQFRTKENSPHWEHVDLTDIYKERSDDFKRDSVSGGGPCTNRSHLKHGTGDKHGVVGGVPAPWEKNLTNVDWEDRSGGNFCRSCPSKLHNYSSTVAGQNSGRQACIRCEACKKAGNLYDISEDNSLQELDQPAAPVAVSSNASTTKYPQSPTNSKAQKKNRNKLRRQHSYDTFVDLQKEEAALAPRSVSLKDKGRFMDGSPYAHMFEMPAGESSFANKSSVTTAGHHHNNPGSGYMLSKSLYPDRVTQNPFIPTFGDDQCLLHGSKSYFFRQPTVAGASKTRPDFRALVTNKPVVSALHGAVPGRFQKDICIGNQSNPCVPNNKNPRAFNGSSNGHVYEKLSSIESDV

Compound | Activity [1] [%] | ED50 (Mus musculus [2]) [µmol/kg] | ED50 (Mus musculus [3]) [µmol/kg] | IC50 [4] [nM] | Ki [5] [nM] | Ki [6] [nM] | Activity [7]
COc1ccc2[nH]cc(C(=O)CN3CCC(Cc4ccccc4)CC3)c2c1 | 86 | – | – | – | – | – | –
COc1cccc2[nH]cc(C(=O)CN3CCC(Cc4ccccc4)CC3)c12 | 82 | 16.2 | 32.7 | 324 | – | – | –
COc1ccc2c(C(=O)C(=O)N3CCC(Cc4ccccc4)CC3)c[nH]c2c1 | – | 4.68 | 11.9 | – | – | – | –
COc1cccc2[nH]cc(C(=O)C(=O)N3CCC(Cc4ccccc4)CC3)c12 | 14 | 76.7 | > 100 | – | – | – | –
O=C(CN1CCN(Cc2ccccc2)CC1)c1c[nH]c2ccc(O)cc12 | 27 | 44.9 | > 100 | – | 557 | 437 | –
COc1ccc2c(C(=O)CN3CCC(Cc4ccccc4)CC3)c[nH]c2c1 | 4 | 30.1 | 67.8 | – | – | – | –
COc1ccc2[nH]cc(C(=O)CN3CCN(Cc4ccccc4)CC3)c2c1 | – | 63.8 | 98.7 | – | – | – | –
COc1cccc2c(C(=O)CN3CCC(Cc4ccccc4)CC3)c[nH]c12 | 62 | 35.8 | 80.3 | 2910 | – | – | –
O=C(CN1CCC(Cc2ccccc2)CC1)c1c[nH]c2c(O)cccc12 | 72 | 53.8 | > 100 | 7140 | – | – | –
O=C(C(=O)N1CCC(Cc2ccccc2)CC1)c1c[nH]c2cccc(O)c12 | 24 | 28.9 | 52.1 | – | – | – | –
O=C(C(=O)N1CCC(Cc2ccccc2)CC1)c1c[nH]c2c(O)cccc12 | 79 | 36.2 | 80.5 | 1990 | – | – | –
O=C(CN1CCC(Cc2ccccc2)CC1)c1c[nH]c2ccc(O)cc12 | – | – | – | – | 76.5 | > 1000 | Active
O=C(CN1CCC(Cc2ccccc2)CC1)c1c[nH]c2cc(O)ccc12 | 92 | 53.7 | 95.4 | 17 | 43 | > 1000 | inactive
O=C(C(=O)N1CCC(Cc2ccccc2)CC1)c1c[nH]c2cc(O)ccc12 | 92 | 38.9 | 84.4 | 22 | – | > 1000 | –
O=C(C(=O)N1CCC(Cc2ccccc2)CC1)c1c[nH]c2ccc(O)cc12 | – | – | – | – | – | > 1000 | –
O=C(CN1CCN(Cc2ccccc2)CC1)c1c[nH]c2ccccc12 | 14 | – | – | – | – | – | –
COc1ccc2[nH]cc(C(=O)C(=O)N3CCC(Cc4ccccc4)CC3)c2c1 | 9 | – | – | – | – | – | –
O=C(CN1CCC(Cc2ccccc2)CC1)c1c[nH]c2cccc(O)c12 | 77 | 13.7 | 68.1 | 6640 | – | – | –
COc1cccc2c(C(=O)C(=O)N3CCC(Cc4ccccc4)CC3)c[nH]c12 | 33 | 27.4 | 51.4 | – | – | – | –
